Calls of active or inactive are those of the source. The calls are words filed in the database; no cut-off is given here.
Columns and labels:
Cricetinae gen. sp. [1] = assay: Compound was evaluated for the biological activity against Ancylostoma ceylanicum in hamsters at the 100 mg/kg; type: functional, Cricetulus griseus
How it was run: (§1)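 Hamsters of either sex (40–60 g) infected orally with 60 third-stage larvae. Test compound given orally as a single dose on day 20 ± 1 postinfection, starting at 250 mg/kg × 1. Lower doses were used for active compounds to establish dose–response. Method of Ray et al. as modified locally.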

Ancylostoma ceylanicum = assay: Compound was evaluated for the biological activity against Ancylostoma ceylanicum in hamsters at the 250 mg/kg; type: functional; how it was run: as §1
Rattus norvegicus [2] = assay: Compound was evaluated for the biological activity against Hymenolepsis nana (rats) at the 100 mg/kg; type: functional
How it was run: (§2)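 Male rats (25–35 g) infected orally with 200 viable eggs. Infection confirmed by ovoscopic examination on days 17–20 postinoculation. Positive rats dosed orally on day 20 ± 1, initially 250 mg/kg × 1, then lower doses for dose–response. Method of Steward.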

[3] = system: Nippostrongylus brasiliensis; assay: Anti-nematode activity against Nippostrongylus brasiliensis in rats at 250 mg/kg; Insignificant activity.; type: functional
Rattus norvegicus [4] = assay: Compound was evaluated for the biological activity against Hymenolepsis nana (rats) at the 250 mg/kg; type: functional; how it was run: as §2
Rattus norvegicus [5] = assay: Compound was evaluated for the biological activity against Hymenolepsis nana (rats) at the 250 mg/kg; insignificant activity; type: functional, organism-based; set-up: dose 250 mg/kg; how it was run: as §2
Rattus norvegicus [6] = assay: Compound was evaluated for the biological activity against Nippostrongylus brasiliensis in rats at the 250 mg/kg; type: functional
How it was run: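 Male rats (25–40 g) inoculated subcutaneously with 500 larvae taken from 6–8-day-old fecal culture. Compounds given orally on day 9 postinfection at 250 mg/kg × 3, with lower doses as follow-up for active compounds. Steward technique as modified by Katiyar and Sen.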

Cricetinae gen. sp. [7] = assay: Compound was evaluated for the biological activity against Ancylostoma ceylanicum in hamsters at the 100 mg/kg; insignificant activity; type: functional, organism-based; set-up: dose 100 mg/kg; details: Cricetulus griseus; how it was run: as §1
Cricetinae gen. sp. [8] = assay: Compound was evaluated for the biological activity against Ancylostoma ceylanicum in hamsters at the 50 mg/kg; type: functional, Cricetulus griseus; how it was run: as §1
Cricetinae gen. sp. [9] = assay: Compound was evaluated for the biological activity against Ancylostoma ceylanicum in hamsters at the 100-25 mg/kg; type: functional, Cricetulus griseus; how it was run: as §1
Rattus norvegicus [10] = assay: Compound was evaluated for the biological activity against Hymenolepsis nana (rats) at the 25 mg/kg; type: functional; how it was run: as §2
Rattus norvegicus [11] = assay: Compound was evaluated for the biological activity against Hymenolepsis nana (rats) at the 50 mg/kg; type: functional; how it was run: as §2
Cricetinae gen. sp. [12] = assay: Compound was evaluated for the biological activity against Ancylostoma ceylanicum in hamsters at the 10 mg/kg; type: functional, Cricetulus griseus; how it was run: as §1

Row | Compound | Activity (Ancylostoma ceylanicum) [%] | Activity [3] | Activity (Rattus norvegicus [4]) [%] | Activity (Rattus norvegicus [5]) | other results
1 | CCCN(CCC)C(=O)c1ccc2[nH]c(NC(=O)OC)nc2c1 | 100 | inactive | 100 |  | Activity (Cricetinae gen. sp. [1]): 75%; Activity (Rattus norvegicus [2]): 100%
2 | COC(=O)Nc1nc2cc(C(=O)NCCNC(=O)c3ccc4[nH]c(NC(=O)OC)nc4c3)ccc2[nH]1 | 50 | inactive |  | inactive | 
3 | COC(=O)Nc1nc2cc(C(=O)NC3CCCCC3)ccc2[nH]1 | 100 |  |  | inactive | Activity (Rattus norvegicus [6]): 63.2%
4 | COC(=O)Nc1nc2cc(C(=O)Nc3ccc(S(=O)(=O)c4ccc(NC(=O)c5ccc6[nH]c(NC(=O)OC)nc6c5)cc4)cc3)ccc2[nH]1 | 48.2 | inactive |  | inactive | 
5 | COC(=O)Nc1nc2cc(C(=O)NCCc3ccc(NC(=O)c4ccc5[nH]c(NC(=O)OC)nc5c4)cc3)ccc2[nH]1 | 50 | inactive |  | inactive | 
6 | COC(=O)Nc1nc2cc(C(=O)Nc3ccccc3)ccc2[nH]1 | 87 | inactive |  |  | 
7 | COC(=O)Nc1nc2cc(C(=O)Nc3ccc(F)cc3)ccc2[nH]1 | 100 | inactive | 100 |  | 
8 | COC(=O)Nc1nc2cc(C(=O)NC3=NCCS3)ccc2[nH]1 | 100 | inactive | 100 |  | Activity (Cricetinae gen. sp. [7]): inactive; Activity (Cricetinae gen. sp. [8]): 55.5%
9 | COC(=O)Nc1nc2cc(C(=O)NCc3ccco3)ccc2[nH]1 | 100 | inactive | 100 |  | Activity (Cricetinae gen. sp. [9]): 100%; Activity (Rattus norvegicus [2]): 100%; Activity (Rattus norvegicus [10]): 100%; Activity (Rattus norvegicus [11]): 100%; Activity (Cricetinae gen. sp. [12]): 57%
10 | CCOC(=O)Nc1nc2cc(C(=O)NCCc3ccc(OC)c(OC)c3)ccc2[nH]1 |  |  |  | inactive | 
11 | CCN(CC)C(=O)c1ccc2[nH]c(NC(=O)OC)nc2c1 | 100 |  | 100 |  | Activity (Rattus norvegicus [6]): 100%
12 | COC(=O)Nc1nc2cc(C(=O)Nc3cccc(C)n3)ccc2[nH]1 | 100 | inactive | 100 |  | Activity (Cricetinae gen. sp. [1]): 100%; Activity (Cricetinae gen. sp. [8]): 92.5%
13 | CCCCNC(=O)c1ccc2[nH]c(NC(=O)OC)nc2c1 | 100 | inactive | 100 |  | 
14 | COC(=O)Nc1nc2cc(C(=O)Nc3ccc(Sc4ccc(NC(=O)c5ccc6[nH]c(NC(=O)OC)nc6c5)cc4)cc3)ccc2[nH]1 | 48.2 | inactive |  | inactive | 
